Reference: ChEMBL document CHEMBL4196221, “Improved Total Synthesis and Biological Evaluation of Coibamide A Analogues” (J Med Chem, 2018)
The source made the active and inactive calls. No cut-off for these calls is given here. Bridge positions count the residues as written; N and C are the ends. Square brackets hold non-standard residues; d marks the D form. Peptide text beside a SMILES is read from it. * marks the point of attachment. NMe2Val = CC(C)[C@@H](C(=O)*)N(C)C; NMeI = CC[C@H](C)[C@H](NC)C(=O)O; NMeT = CN[C@H](C(=O)O)[C@@H](C)O; NMeL = CN[C@@H](CC(C)C)C(=O)O; dHiv = CC(C)[C@@H](O)C(=O)O; NMeA = CN[C@@H](C)C(=O)O; dNMeA = CN[C@H](C)C(=O)O

Legend:
PANC-1 = experiment: Growth inhibition of human PANC1 cells incubated for 72 hrs by MTT assay; type: functional; conditions: PANC-1, 72 h
Outline: (§1)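 Cells seeded in 96-well plates; after 12 h, fresh medium with a concentration gradient of compound or DMSO vehicle added, then 72 h incubation. MTT added (final 0.5 mg/mL) for 4 h, medium removed, formazan dissolved in DMSO, shaken 2 min, 30 min at 37 °C, absorbance read at 490 nm. Inhibition % = [1 − OD(compound)/OD(control)] × 100; GI50 = 50% reduction versus control; three independent experiments.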

MDA-MB-231 [1] = experiment: Growth inhibition of human MDA-MB-231 cells incubated for 72 hrs by MTT assay; type: functional; conditions: MDA-MB-231, 72 h; outline: as §1
A549 = experiment: Growth inhibition of human A549 cells incubated for 72 hrs by MTT assay; type: functional; conditions: A549, 72 h; outline: as §1
Mus musculus [2] = experiment: Toxicity in Balb/c nude mouse xenografted with human MDA-MB-231 cells assessed as induction of body weight loss at 0.3 mg/kg, sc dosed every 2 days for total of 11 compound injections; type: organism-based; conditions: in vivo, 48 h
Outline: (§2)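 Balb/c nude mice given 1 ×10^7 MDA-MB-231 cells subcutaneously in right flank; at tumor size ∼100 mm3 (L × W × 1/2W), peritumoral subcutaneous injection every 2 days, vehicle equal volume 20% DMSO/80% sterile saline. Tumor size and body weight measured before each injection; after 11 injections mice sacrificed and tumors weighed. n = 7 treated, 4 vehicle; one-way ANOVA.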

MDA-MB-231 [3] = experiment: Antitumor activity against human MDA-MB-231 cells xenografted in Balb/c nude mouse assessed as reduction in tumor size at 0.3 mg/kg, sc dosed every 2 days for total of 11 compound injections measured on day 9 onwards; type: functional, organism-based; outline: as §2
MDA-MB-231 [4] = experiment: Antitumor activity against human MDA-MB-231 cells xenografted in Balb/c nude mouse assessed as reduction in tumor mass at 0.3 mg/kg, sc dosed every 2 days for total of 11 compound injections; type: functional; outline: as §2
Mus musculus [5] = experiment: Toxicity in Balb/c nude mouse xenografted with human MDA-MB-231 cells assessed as induction of side effect at 0.3 mg/kg, sc dosed every 2 days for total of 11 compound injections; type: organism-based; conditions: in vivo, 48 h; outline: as §2

Structure (SMILES) | GI50 (PANC-1) | GI50 (MDA-MB-231 [1]) | GI50 (A549) | Activity (Mus musculus [2]) | Activity (MDA-MB-231 [3]) | fold change (FC) (MDA-MB-231 [4]) | Activity (Mus musculus [5])
CC[C@H](C)[C@H]1C(=O)N[C@@H](C)C(=O)N(C)[C@@H](CC(C)C)C(=O)N[C@@H](Cc2ccc(OC)cc2)C(=O)N(C)[C@H](C)C(=O)O[C@H](C)[C@H](N(C)C(=O)[C@H](CC(C)C)N(C)C(=O)[C@H](C)N(C)C(=O)[C@@H](C(C)C)N(C)C(=O)[C@H](C(C)C)N(C)C)C(=O)N(C)[C@@H](C)C(=O)N1C | 723 nM | 415 nM | 511 nM | – | – | – | –
CC[C@H](C)[C@H]1C(=O)N[C@@H](C)C(=O)N(C)[C@@H](CC(C)C)C(=O)N[C@@H](Cc2ccc(OC)cc2)C(=O)N(C)[C@H](C)C(=O)O[C@H](C)[C@H](N(C)C(=O)[C@H](CC(C)C)N(C)C(=O)[C@H](C)N(C)C(=O)[C@H](OC(=O)[C@@H](NC)C(C)C)C(C)C)C(=O)N(C)[C@@H](C)C(=O)N1C | 204 nM | 236 nM | 360 nM | – | – | – | –
CC[C@H](C)[C@H]1C(=O)N[C@@H](C)C(=O)N(C)[C@@H](CC(C)C)C(=O)N[C@@H](Cc2ccc(OC)cc2)C(=O)N(C)[C@H](C)C(=O)O[C@H](C)[C@H](N(C)C(=O)[C@H](CC(C)C)N(C)C(=O)[C@H](COC)N(C)C(=O)[C@H](NC(=O)[C@H](C(C)C)N(C)C)C(C)C)C(=O)N(C)[C@@H](COC)C(=O)N1C | 601 nM | 450 nM | 473 nM | – | – | – | –
CC[C@H](C)[C@H]1C(=O)N[C@@H](C)C(=O)N(C)[C@@H](CC(C)C)C(=O)N[C@@H](Cc2ccc(OC)cc2)C(=O)N(C)[C@H](C)C(=O)O[C@H](C)[C@H](N(C)C(=O)[C@H](CC(C)C)N(C)C(=O)[C@H](C)N(C)C(=O)[C@H](OC(=O)[C@H](C(C)C)N(C)C)C(C)C)C(=O)N(C)[C@@H](C)C(=O)N1C (NMe2Val-[dHiv][NMeA][NMeL][NMeT][NMeA][NMeI]A[NMeL]Y(Me)[dNMeA]; ester 4-C) | 7 nM | 5.1 nM | 7.3 nM | Non-Toxic | Active | 2 | Non-Toxic
CC[C@H](C)[C@H]1C(=O)N[C@@H](C)C(=O)N(C)[C@@H](CC(C)C)C(=O)N[C@@H](Cc2ccc(OC)cc2)C(=O)N(C)[C@H](C)C(=O)O[C@H](C)[C@H](N(C)C(=O)[C@H](CC(C)C)N(C)C(=O)[C@H](C)N(C)C(=O)[C@H](OC(=O)[C@H](C(C)C)N(C)C(=O)CCN)C(C)C)C(=O)N(C)[C@@H](C)C(=O)N1C | – | > 16000 nM | – | – | – | – | –
CC[C@H](C)[C@H]1C(=O)N[C@@H](C)C(=O)N(C)[C@@H](CC(C)C)C(=O)N[C@@H](Cc2ccc(OC)cc2)C(=O)N(C)[C@H](C)C(=O)O[C@H](C)[C@@H](N(C)C(=O)[C@H](CC(C)C)N(C)C(=O)[C@H](COC)N(C)C(=O)[C@@H](OC(=O)[C@H](C(C)C)N(C)C)C(C)C)C(=O)N(C)[C@@H](COC)C(=O)N1C | – | 10800 nM | – | – | – | – | –
CC[C@H](C)[C@H]1C(=O)N[C@@H](C)C(=O)N(C)[C@@H](CC(C)C)C(=O)N[C@@H](Cc2ccc(O)cc2)C(=O)N(C)[C@H](C)C(=O)O[C@H](C)[C@H](N(C)C(=O)[C@H](CC(C)C)N(C)C(=O)[C@H](COC)N(C)C(=O)[C@H](OC(=O)[C@H](C(C)C)N(C)C)C(C)C)C(=O)N(C)[C@@H](COC)C(=O)N1C | 277 nM | 183 nM | 222 nM | – | – | – | –
CC[C@H](C)[C@H]1C(=O)N[C@@H](C)C(=O)N(C)[C@@H](CC(C)C)C(=O)N[C@@H](Cc2ccc(OC)cc2)C(=O)N(C)[C@H](C)C(=O)O[C@H](C)[C@H](N(C)C(=O)[C@H](CC(C)C)N(C)C(=O)[C@H](COC(C)(C)C)N(C)C(=O)[C@H](OC(=O)[C@H](C(C)C)N(C)C)C(C)C)C(=O)N(C)[C@@H](C)C(=O)N1C | 32.9 nM | 5.3 nM | 12.4 nM | – | – | – | –
CC[C@H](C)[C@H]1C(=O)N[C@@H](C)C(=O)N(C)[C@@H](CC(C)C)C(=O)N[C@@H](Cc2ccc(OC)cc2)C(=O)N(C)[C@H](C)C(=O)O[C@H](C)[C@H](N(C)C(=O)[C@H](CC(C)C)N(C)C(=O)[C@H](C)N(C)C(=O)[C@H](OC(=O)[C@H](C(C)C)N(C)C(=O)CCNC(=O)OC(C)(C)C)C(C)C)C(=O)N(C)[C@@H](C)C(=O)N1C | 415 nM | 239 nM | 443 nM | – | – | – | –
CC[C@H](C)[C@H]1C(=O)N[C@@H](C)C(=O)N(C)[C@@H](CC(C)C)C(=O)N[C@@H](Cc2ccc(OC)cc2)C(=O)N(C)[C@H](C)C(=O)O[C@H](C)[C@H](N(C)C(=O)[C@H](CC(C)C)N(C)C(=O)[C@H](CCCCNC(=O)OC(C)(C)C)N(C)C(=O)[C@H](OC(=O)[C@H](C(C)C)N(C)C)C(C)C)C(=O)N(C)[C@@H](C)C(=O)N1C | 124 nM | 61.6 nM | 81.7 nM | – | – | – | –
CC[C@H](C)[C@H]1C(=O)N[C@@H](C)C(=O)N(C)[C@@H](CC(C)C)C(=O)N[C@@H](Cc2ccc(OC)cc2)C(=O)N(C)[C@H](C)C(=O)O[C@H](C)[C@H](N(C)C(=O)[C@H](CC(C)C)N(C)C(=O)[C@H](CO)N(C)C(=O)[C@H](OC(=O)[C@H](C(C)C)N(C)C)C(C)C)C(=O)N(C)[C@@H](CO)C(=O)N1C | 2180 nM | 2060 nM | – | – | – | – | –
CC[C@H](C)[C@H]1C(=O)N[C@@H](C)C(=O)N(C)[C@@H](CC(C)C)C(=O)N[C@@H](Cc2ccc(OC)cc2)C(=O)N(C)[C@H](C)C(=O)O[C@H](C)[C@H](N(C)C(=O)[C@H](CC(C)C)N(C)C(=O)[C@H](COC)N(C)C(=O)[C@H](OC(=O)[C@H](C(C)C)N(C)C)C(C)C)C(=O)N(C)[C@@H](COC)C(=O)N1C | 3.1 nM | 5 nM | 5.4 nM | – | – | – | –
CC[C@H](C)[C@H]1C(=O)N[C@@H](C)C(=O)N(C)[C@@H](CC(C)C)C(=O)N[C@@H](Cc2ccc(OC)cc2)C(=O)N(C)[C@@H](C)C(=O)O[C@H](C)[C@H](N(C)C(=O)[C@H](CC(C)C)N(C)C(=O)[C@H](COC)N(C)C(=O)[C@H](OC(=O)[C@H](C(C)C)N(C)C)C(C)C)C(=O)N(C)[C@@H](COC)C(=O)N1C | 12400 nM | 7520 nM | 20100 nM | – | – | – | –
CC[C@H](C)[C@H]1C(=O)N[C@@H](C)C(=O)N(C)[C@@H](CC(C)C)C(=O)N[C@@H](Cc2ccc(OC)cc2)C(=O)N(C)[C@H](C)C(=O)O[C@H](C)[C@H](N(C)C(=O)[C@H](CC(C)C)N(C)C(=O)[C@@H](COC)N(C)C(=O)[C@@H](OC(=O)[C@H](C(C)C)N(C)C)C(C)C)C(=O)N(C)[C@@H](COC)C(=O)N1C | 1910 nM | 2660 nM | 2000 nM | – | – | – | –
CC[C@H](C)[C@H]1C(=O)N[C@@H](C)C(=O)N(C)[C@@H](CC(C)C)C(=O)N[C@@H](Cc2ccc(OC)cc2)C(=O)N(C)[C@H](C)C(=O)O[C@H](C)[C@H](N(C)C(=O)[C@H](CC(C)C)N(C)C(=O)[C@H](COC)N(C)C(=O)[C@@H](OC(=O)[C@H](C(C)C)N(C)C)C(C)C)C(=O)N(C)[C@@H](COC)C(=O)N1C | – | 545 nM | 19 nM | – | – | – | –
CC[C@H](C)[C@H]1C(=O)N[C@@H](C)C(=O)N(C)[C@@H](CC(C)C)C(=O)N[C@@H](Cc2ccc(OC)cc2)C(=O)N(C)[C@H](C)C(=O)O[C@H](C)[C@H](N(C)C(=O)[C@H](CC(C)C)NC)C(=O)N(C)[C@@H](C)C(=O)N1C | – | > 16000 nM | – | – | – | – | –
CCCCCCCCCC(=O)N(C)[C@@H](CC(C)C)C(=O)N(C)[C@@H]1C(=O)N(C)[C@@H](C)C(=O)N(C)[C@@H]([C@@H](C)CC)C(=O)N[C@@H](C)C(=O)N(C)[C@@H](CC(C)C)C(=O)N[C@@H](Cc2ccc(OC)cc2)C(=O)N(C)[C@H](C)C(=O)O[C@@H]1C | 828 nM | 470 nM | 733 nM | – | – | – | –
CC[C@H](C)[C@H]1C(=O)N[C@@H](C)C(=O)N(C)[C@@H](CC(C)C)C(=O)N[C@@H](Cc2ccc(OC)cc2)C(=O)N(C)[C@@H](C)C(=O)O[C@H](C)[C@H](N(C)C(=O)[C@H](CC(C)C)N(C)C(=O)[C@H](COC)N(C)C(=O)[C@@H](OC(=O)[C@H](C(C)C)N(C)C)C(C)C)C(=O)N(C)[C@@H](COC)C(=O)N1C | – | > 16000 nM | 22800 nM | – | – | – | –
CC[C@H](C)[C@H]1C(=O)N[C@@H](C)C(=O)N(C)[C@@H](CC(C)C)C(=O)N[C@@H](Cc2ccc(OC)cc2)C(=O)N(C)[C@H](C)C(=O)O[C@H](C)[C@H](N(C)C(=O)[C@H](CC(C)C)N(C)C(=O)[C@H](CO)N(C)C(=O)[C@H](OC(=O)[C@H](C(C)C)N(C)C)C(C)C)C(=O)N(C)[C@@H](COC(C)(C)C)C(=O)N1C | 46.3 nM | 20.8 nM | 194 nM | – | – | – | –
